Reference: ChEMBL document CHEMBL4364261, “Positive Charge Patterning and Hydrophobicity of Membrane-Active Antimicrobial Peptides as Determinants of Activity, Toxicity, and Pharmacokinetic Stability” (J Med Chem, 2019)
Activity calls are given as the source filed them. The rule behind the calls is not given here.

How the values were obtained:
[1] = Hemolytic activity in human RBC assessed as hemolysis at 40 uM measured after 1 hr; assay type: ADME, cell-based, Erythrocyte; conditions: human red blood cells (erythrocytes), read-out: Activity
Outline: (§1)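 Fresh human erythrocytes washed and resuspended in PBS to a final 4% (v/v). Incubated 1 h at 37 °C with 2-fold serial peptide dilutions from 0 to 640 μM. Supernatant absorbance at 540 nm; PBS taken as 0% and 1% Triton as 100% hemolysis. Standard deviation reported; one-way ANOVA applied.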

Escherichia coli [2] = test: Antibacterial activity against Escherichia coli K-12 measured after 20 hrs by microtiter dilution method; assay type: functional; conditions: K-12, 20 h
Outline: (§2)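 Mueller-Hinton broth microdilution; 2-fold serial dilutions of peptide from 0 to 50 μM incubated 20 h at 37 °C with 50 000 cfu/well from an overnight MHB culture. Bacterial growth read as background-subtracted OD600. MIC recorded as the peptide concentration at which growth is inhibited. P. aeruginosa isolates came from sputum of cystic fibrosis patients with infections persisting after inhaled tobramycin.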

Pseudomonas aeruginosa [3] = test: Antibacterial activity against Pseudomonas aeruginosa PAO1 measured after 20 hrs by microtiter dilution method; assay type: functional; conditions: PAO1, 20 h; outline: as §2
Pseudomonas aeruginosa [4] = test: Antibacterial activity against tobramycin-pretreated Pseudomonas aeruginosa isolate 214 measured after 20 hrs by microtiter dilution method; assay type: functional; outline: as §2
Pseudomonas aeruginosa [5] = test: Antibacterial activity against tobramycin-pretreated Pseudomonas aeruginosa isolate 287 measured after 20 hrs by microtiter dilution method; assay type: functional; outline: as §2
Pseudomonas aeruginosa [6] = test: Antibacterial activity against tobramycin-pretreated Pseudomonas aeruginosa isolate 330 after 20 hrs by microtiter dilution method; assay type: functional; outline: as §2
Pseudomonas aeruginosa [7] = test: Antibacterial activity against tobramycin-pretreated Pseudomonas aeruginosa isolate 380 after 20 hrs by microtiter dilution method; assay type: functional; outline: as §2
Escherichia coli [8] = test: Binding affinity to Escherichia coli lipid extract liposome membrane at 25 uM by CD spectroscopic analysis; assay type: cell membranes
Outline: (§3)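 CD spectra of 25 μM peptide in 10 mM Tris, 10 mM NaCl, pH 7.4, with 2 mg/mL E. coli total lipid extract or POPC liposomes, equilibrated overnight. Helicity judged at 222 nm. Average of at least three independent experiments.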

Lipid bilayer [9] = test: Binding affinity to POPC membrane at 25 uM by CD spectroscopic analysis; assay type: ADME; outline: as §3
Lipid bilayer [10] = test: Binding affinity to POPC membrane at 10 uM by tryptophan fluorescence method; assay type: ADME
Outline: (§4)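 Peptide at 10 μM in 10 mM Tris, 10 mM NaCl, pH 7.4, with 0.8 mg/mL E. coli total lipid extract or POPC liposomes, equilibrated overnight before recording. Trp excited at 280 nm, emission scanned 300–400 nm. After background subtraction, the wavelength of maximal emission was taken.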

Escherichia coli [11] = test: Induction of terbium(3)-loaded Escherichia coli lipid extract liposome membrane disruption at 10 uM measured after 20 mins by fluorescence assay relative to control; assay type: cell membranes
Lipid bilayer [12] = test: Binding affinity to terbium(3)-loaded POPC membrane at 10 uM measured for 10 mins by fluorescence assay relative to control; assay type: ADME
Outline: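 Tb3+-loaded liposomes, E. coli lipid or POPC, size-exclusion exchanged and diluted to 2.5% (v/v) in dipicolinic acid buffer, stirring. Peptide added at 10 μM. Tb3+ excited at 314 nm, emission at 544 nm recorded for 10 min. Liposome-only signal subtracted, normalized to a 0.1% Triton-lysed control as 100% disruption.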

[13] = Hemolytic activity in human RBC assessed as hemolysis at 320 to 640 uM measured after 1 hr; assay type: ADME, cell-based, Erythrocyte; conditions: human red blood cells (erythrocytes), read-out: Activity; outline: as §1
[14] = Stability of the compound assessed as Engyodontium album PMSF-pretreated proteinase K-mediated compound hydrolysis at 20 uM incubated for 10 mins at 70 degC by coomassie blue staining-based NuPAGE analysis; assay type: ADME; conditions: parengyodontium album, 1 h, in the assay text read “incubated for up to 1 hr at 37 degC” for “incubated for 10 mins at 70 degC”
Outline: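 Reactions stopped with 5 mM PMSF; PMSF-preinhibited enzyme served as control. Samples heated 70 °C for 10 min and run on 12% Bis-Tris gels with Coomassie staining. Band density normalized to T0.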

Escherichia coli [15] = test: Binding affinity to Escherichia coli lipid extract liposome membrane at 10 uM by tryptophan fluorescence method; assay type: cell membranes; outline: as §4
Escherichia coli [16] = test: Binding affinity to Escherichia coli lipid extract liposome membrane at 10 uM by tryptophan fluorescence quenching method; assay type: cell membranes
Outline: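 Acrylamide quenching of Trp; peptide 10 μM with 0.8 mg/mL E. coli lipid liposomes. Excitation at 295 nm, emission 310–400 nm. Read-out is the Stern–Volmer slope, with larger slopes meaning more quenching. At least two independent experiments, error given as standard deviation.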

Lipid bilayer [17] = test: Binding affinity to 11,12-BrPC-loaded POPC membrane at 10 uM by tryptophan fluorescence method; assay type: ADME

Row | Substance | hemolysis at 1 h, 40 µM [1] [%] | MIC (Escherichia coli [2]) [µM] | MIC (Pseudomonas aeruginosa [3]) [µM] | MIC (Pseudomonas aeruginosa [4]) [µM] | MIC (Pseudomonas aeruginosa [5]) [µM] | MIC (Pseudomonas aeruginosa [6]) [µM] | MIC (Pseudomonas aeruginosa [7]) [µM] | Activity (Escherichia coli [8]) | Activity (Lipid bilayer [9]) | Activity (Lipid bilayer [10]) | Activity (Escherichia coli [11]) [%] | Activity (Lipid bilayer [12]) [%] | hemolysis at 1 h, up to 640 µM [13] [%] | Stability [14] | Activity (Escherichia coli [15]) | Activity (Escherichia coli [16]) | Activity (Lipid bilayer [17])
1 | H-KKKKAAFLKLWLKLFAA-NH2 | 8 | 12.5 | > 50 | > 50 | > 50 | > 50 | > 50 | Active | Active | Active | 40 | 25 to 70 |  |  |  |  | 
2 | H-KKKKKALFLKLWAAFLA-NH2 | 49 | 3.1 | 12.5 | 6.3 | 6.3 | 12.5 | > 50 | Active | Active | Active | 40 | 25 to 70 |  |  |  |  | 
3 | H-KKLKAFLKAWAKLFKAL-NH2 | 89 | 1.6 | 3.1 | 3.1 | 3.1 | 6.3 | 1.5 | Active | Active | Active | 40 | 25 to 70 | < 1 |  |  |  | 
4 | H-KKKKKAAFAKAWAAFAA-NH2 | 0 | 6.3 | 25 | 25 | 50 | 50 | 50 | Active | Not Active |  |  |  | < 1 | Stable | Active |  | 
5 | H-KKKKKKALFALWLAFLA-NH2 | 33 | 12.5 | > 50 | 50 | 25 | > 50 | > 50 | Active | Active | Active | 80 | 4 to 8 |  |  |  | Active | Not Active
6 | H-KKKAAFAKAWAKAFKAA-NH2 | 0 | 25 | 50 | 50 | > 50 | > 50 | > 50 | Active | Not Active |  | 80 |  | < 1 | Unstable | Active |  | 
7 | H-KKKKAAFAKAWAKAFAA-NH2 | 0 | 12.5 | 50 | 50 | > 50 | > 50 | 50 | Active | Not Active |  |  |  | < 1 | Unstable | Active |  | 
8 | H-KKKKKKAAFAAWAAFAA-NH2 | 0 | 1.6 | 12.5 | 3.1 | 3.1 | 25 | 12.5 | Active | Not Active |  | 35 |  | < 1 | Stable | Active | Active | 
9 | H-KKKAAFLKLWAKLFKAL-NH2 | 100 | 3.1 | 3.1 | 3.1 | 3.1 | 6.3 | 3.1 | Active | Active | Active | 40 | 25 to 70 |  |  |  |  | 
10 | H-KALKKFLKAWAKLFKAL-NH2 | 81 | 1.6 | 3.1 | 3.1 | 3.1 | 6.3 | 6.3 | Active | Active | Active | 40 | 25 to 70 | < 1 |  |  | inactive | Active
11 | H-KKAKAFAKAWAKAFKAA-NH2 | 0 | 12.5 | 25 | 50 | 50 | > 50 | > 50 | Active | Not Active |  | 80 |  | < 1 | Unstable | Active |  | 
12 | H-KAAKKFAKAWAKAFKAA-NH2 | 0 | 12.5 | 50 | > 50 | > 50 | > 50 | > 50 | Active | Not Active |  | 8 |  | < 1 | Unstable | Active | Active | 
